Screening results as filed in PubChem BioAssay.
Sampled rows, rich in hits. Any-hit rate of the full collection: about 2.9%.
SENP1 inh – inhibitors of human SENP1 SUMO protease catalytic domain. hit rate 0.21% among 360,000. Q9P0U3. recombinant SENP1 catalytic domain, CyPet-SUMO1-YPet FRET cleavage. inhibition, % at 10 µM;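 active means inhibition at least 30% at 10 µM, raw YFP signal under a set limit, fluorescence ratio 0.5 to 1.5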
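Test system: human SENP1 catalytic domain; medium: Tris pH 8 buffer plus EDTA, NaCl, BME, BSA, NP40, catalase; incubation: 50 min reaction at room temperature; technique: FRET, CFP and YFP emission; controls: no-enzyme low control and enzyme-plus-DMSO high control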
SENP8 block-1 – inhibitors of human SENP8 protease | inhibition, % at 20 µM | hit rate 0.64% among 360,000 | Q96LD8 | recombinant SENP8, Nedd8 substrate fluorescence; in the data active means inhibition mostly above about 40%, no sharp cut-off; inactive means mostly below about 27%
Apaf-1 inh – blocks human Apaf-1 apoptosome activity | O14727 | reconstituted apoptosome caspase-3 activity, DEVD-Rh110 fluorescence | inhibition, % at 20 µM | hit rate 0.71% among 330,000 | AID 489030; active means inhibition of at least 40% at 20 µM
Target sequence (O14727 whole entry, looked up): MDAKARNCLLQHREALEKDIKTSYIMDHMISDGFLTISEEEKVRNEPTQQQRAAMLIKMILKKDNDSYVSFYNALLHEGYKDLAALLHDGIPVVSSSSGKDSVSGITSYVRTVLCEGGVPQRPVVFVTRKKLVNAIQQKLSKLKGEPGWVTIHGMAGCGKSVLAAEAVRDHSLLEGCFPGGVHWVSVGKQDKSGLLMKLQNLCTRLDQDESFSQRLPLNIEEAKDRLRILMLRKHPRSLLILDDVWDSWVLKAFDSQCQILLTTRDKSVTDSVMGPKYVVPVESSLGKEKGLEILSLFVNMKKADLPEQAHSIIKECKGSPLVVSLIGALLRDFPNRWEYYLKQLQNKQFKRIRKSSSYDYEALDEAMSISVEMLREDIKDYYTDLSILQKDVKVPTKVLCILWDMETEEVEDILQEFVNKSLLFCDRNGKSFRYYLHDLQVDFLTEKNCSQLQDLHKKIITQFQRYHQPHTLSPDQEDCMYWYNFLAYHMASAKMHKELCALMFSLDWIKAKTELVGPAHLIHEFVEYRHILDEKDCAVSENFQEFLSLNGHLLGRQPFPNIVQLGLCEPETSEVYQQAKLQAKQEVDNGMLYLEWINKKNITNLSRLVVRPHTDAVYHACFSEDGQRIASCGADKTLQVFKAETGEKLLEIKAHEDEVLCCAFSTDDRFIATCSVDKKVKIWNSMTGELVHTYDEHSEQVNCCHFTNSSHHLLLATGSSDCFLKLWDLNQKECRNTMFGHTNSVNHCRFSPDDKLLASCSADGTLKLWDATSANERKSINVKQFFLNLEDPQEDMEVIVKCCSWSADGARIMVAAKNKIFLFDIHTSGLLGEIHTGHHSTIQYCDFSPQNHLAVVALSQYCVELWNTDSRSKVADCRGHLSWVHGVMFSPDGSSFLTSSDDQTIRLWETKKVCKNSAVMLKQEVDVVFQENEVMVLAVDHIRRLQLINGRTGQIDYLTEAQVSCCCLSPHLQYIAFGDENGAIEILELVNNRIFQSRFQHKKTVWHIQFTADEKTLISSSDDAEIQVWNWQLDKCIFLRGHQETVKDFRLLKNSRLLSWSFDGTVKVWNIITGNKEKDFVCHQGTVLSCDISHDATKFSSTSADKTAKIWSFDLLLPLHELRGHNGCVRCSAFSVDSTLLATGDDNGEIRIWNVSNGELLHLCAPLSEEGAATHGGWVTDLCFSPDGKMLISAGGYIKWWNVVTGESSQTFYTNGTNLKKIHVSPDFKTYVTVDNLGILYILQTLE
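Material: biochemical Apaf-1 apoptosome reconstitution. Medium: Hepes buffer, pH 7.5. Also added: cytochrome c activation, bis-DEVD rhodamine 110 substrate. Timing: 30 min compound preincubation, 50 min activation, room temperature. Measured by: rhodamine 110 fluorescence at Ex 480/Em 540 nm.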
SENP8 block-2 – blocks the human protease SENP8 | inhibition, % at 10 µM | hit rate 1.2% among 330,000 | purified SENP8, Z-RLRGG-aminoluciferin cleavage, luminescence | AID 2540 | Q96LD8; in the data active means inhibition above about 50%
SENP7 inh – inhibitors of human SENP7 protease; Q9BQF6; recombinant SENP7, Z-RLRGG-aminoluciferin luminescence, 40 min; inhibition, % at 5 µM; hit rate 1.5% among 330,000;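 active means inhibition above about 50% at the single test dose, limit read from the data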
SENP6 inh – SENP6 protease inhibition | Q9GZR1 | Recombinant SENP6 catalytic domain, aminoluciferin luminescence | inhibition, % at 10 µM | hit rate 1.8% among 330,000 | AID 2599;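 active means inhibition above about 50% at the single tested dose, limit read from the data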
SENP8 conf – confirmation of human SENP8 protease inhibitors; shares compounds with SENP7 inh; Recombinant SENP8, Z-RLRGG-aminoluciferin luminescence, 60 min; inhibition, % at 12.5 µM; hit rate 40% among 6,200; AID 488912;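 active means mean inhibition across replicates above about 50%, limit read from the data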
SENP6 conf – confirmation of human SENP6 protease inhibitors. hit rate 58% among 6,200. shares compounds with SENP7 inh. recombinant SENP6, Z-RLRGG-aminoluciferin luminescence. inhibition, % at 12.5 µM
SENP7 confirm – confirmation of human SENP7 protease inhibitors; hit rate 69% among 6,200; inhibition, % at 12.5 µM; AID 488917; recombinant SENP7, Z-RLRGG-aminoluciferin luminescence, 40 min; shares compounds with SENP7 inh
Casp3 select – caspase-3 inhibition (SENP selectivity assay); purified caspase-3, Z-DEVD-aminoluciferin luminescence, 60 min; shares compounds with SENP7 inh; AID 488918; hit rate 60% among 6,200; inhibition, % at 12.5 µM;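 active means mean inhibition above about 50%, limit read from the data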
SENP luc ctr – luminescence interference (SENP counter-screen). shares compounds with SENP7 inh. Pre-incubated SENP8/Z-RLRGG-aminoluciferin, luciferase luminescence interference. inhibition, % at 12.5 µM. hit rate 39% among 6,200;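 active means mean inhibition above about 50% when retested at one dose, limit read from the data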
Each line names hits and unclear results; the compound was inactive in the other large screens (follow-up assays come after a bar, where shown).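 How the source made its calls, unless noted: active means mean inhibition above about 50% in the one-dose retest (limit read from the data); inactive means the rest.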

O=C(NCc1cc(Cl)cc(Cl)c1)c1ccc2nc(COCCO)[nH]c2c1	none (no result: Apaf-1 inh, SENP8 block-2, SENP7 inh, SENP6 inh)
CCOC(=O)C1=C[C@@H](c2ccccc2)N(S(=O)(=O)c2ccc(C)cc2)[C@H]1c1ccc(OC)cc1	none (no result: Apaf-1 inh, SENP8 block-2, SENP7 inh, SENP6 inh)
O=S1(=O)CCOC(CO)CN1Cc1ccc(Cl)c(Cl)c1 (stereo unspecified)	none (no result: SENP8 block-2, SENP6 inh)
COc1cc(SC)ccc1C(=O)Nc1ccc2c(c1)CCC2	SENP8 block-2 67, SENP7 inh 73, SENP6 inh 69 | SENP8 conf inactive | SENP6 conf 75 | SENP7 confirm 90 | Casp3 select 54 | SENP luc ctr inactive
CC(=O)Nc1ccc(C(=O)N2CCCc3ccccc32)cc1	none
CC(=O)c1sc(Nc2nc3ccc(F)cc3s2)nc1C	SENP8 block-2 53.2, SENP6 inh 80.9 | SENP8 conf inactive | SENP6 conf 71.5 | SENP7 confirm 90.4 | Casp3 select inactive | SENP luc ctr inactive
O=C(COC(=O)c1ccc(F)cc1F)Nc1cc(S(=O)(=O)N2CCOCC2)ccc1Cl	none
COc1ccc(-c2cc(=O)c3cc(O)ccc3o2)cc1	SENP8 block-2 53.2, SENP7 inh 78.1, SENP6 inh 68.9 | SENP8 conf inactive | SENP6 conf inactive | SENP7 confirm 86.7 | Casp3 select 73.0 | SENP luc ctr inactive
Cn1c(=O)c2c(nc(NCC3CCCO3)n2C)n(C)c1=O (stereo unspecified)	SENP7 inh 51.4 | SENP8 conf inactive | SENP6 conf inactive | SENP7 confirm inactive | Casp3 select inactive | SENP luc ctr inactive
CCCCNC(=O)C1(C)CCN1C(=O)c1ccc2c(c1)C(C)(C)CCC2(C)C (stereo unspecified)	none (no result: Apaf-1 inh, SENP8 block-2, SENP7 inh, SENP6 inh)
CC1(C)CC(=O)c2c(O)cc(O)cc2O1	none
COc1ccc(OC)c(CN2C(=O)c3ccccc3C2c2nnnn2-c2ccc3c(c2)OCCO3)c1 (stereo unspecified)	none (no result: Apaf-1 inh, SENP8 block-2, SENP7 inh, SENP6 inh)
Brc1ccccc1-c1nc2c3ccccc3ncn2n1	SENP8 block-2 77, SENP6 inh 91 | SENP8 conf inactive | SENP6 conf inactive | SENP7 confirm 68 | Casp3 select inactive | SENP luc ctr 56
CC(=O)/C=C(\C)Nc1ccc(-c2cnc(-c3ccccc3)o2)cc1	SENP8 block-2 78, SENP7 inh 72, SENP6 inh 76 | SENP8 conf inactive | SENP6 conf inactive | SENP7 confirm inactive | Casp3 select inactive | SENP luc ctr inactive
O=C(/C=C/Nc1ccc(F)cc1)c1ccc(Br)cc1	SENP7 inh 79 | SENP8 conf inactive | SENP6 conf inactive | SENP7 confirm inactive | Casp3 select inactive | SENP luc ctr inactive
Fc1cc(F)c2nc(N3CCCCC3)sc2c1	SENP8 block-2 61.2, SENP7 inh 74.6 | SENP8 conf inactive | SENP6 conf 74.9 | SENP7 confirm 95.3 | Casp3 select 71.7 | SENP luc ctr inactive
COC(=O)c1ccccc1NC(=O)Nc1cccnc1	SENP8 block-2 58.8, SENP6 inh 76.5 | SENP8 conf inactive | SENP6 conf 72.5 | SENP7 confirm 95.0 | Casp3 select 92.2 | SENP luc ctr 69.5
OC(c1ccc(OCc2ccccc2)cc1)c1nnc(-c2ccccc2)o1 (stereo unspecified)	SENP6 inh 50 | SENP8 conf inactive | SENP6 conf inactive | SENP7 confirm 56 | Casp3 select inactive | SENP luc ctr inactive
N/C(=N\OC(=O)c1ccc2ccccc2c1)c1ccccc1Cl	SENP8 block-2 68, SENP7 inh 78, SENP6 inh 73 | SENP8 conf 82 | SENP6 conf 81 | SENP7 confirm 94 | Casp3 select 71 | SENP luc ctr 83
C#CCOCCOCCOCCNc1nc(N2CCN(C(=O)CCCCCCCCCCNC(=O)[C@H](CCCCN)n3cc(CCCC(=O)O)nn3)CC2)nc(N2CCN(C(=O)CCCCCCCCCCNC(=O)[C@@H]([C@H](C)O)n3cc(C)nn3)CC2)n1	none
Cc1ccc(NC(=O)CN(C)C(=O)c2cccc(-n3cccc3)c2)cc1	none
O=[N+]([O-])c1cccc(-c2nnc(-c3ccccc3)o2)c1	none
Cc1cc2nn(-c3ccccc3)nc2cc1NC(=O)c1cccs1	none
C[C@H](CO)N1C[C@H](C)[C@H](CN(C)C(=O)Nc2ccc(F)cc2)OCc2cnnn2CCCC1=O	none (no result: Apaf-1 inh, SENP8 block-2, SENP7 inh, SENP6 inh)
COc1cccc(C(=O)/C=C/Nc2ccc(S(=O)(=O)Nc3onc(C)c3C)cc2)c1	SENP8 block-2 78.3, SENP7 inh 58.4, SENP6 inh 88.3 | SENP8 conf 67.8 | SENP6 conf 66.9 | SENP7 confirm 86.2 | Casp3 select 68.5 | SENP luc ctr inactive
CC(C)N(CCCNC(=O)Cn1c(=O)c2cccn2c2ccc(F)cc21)Cc1ccccc1	SENP7 inh 61 | SENP8 conf inactive | SENP6 conf inactive | SENP7 confirm inactive | Casp3 select inactive | SENP luc ctr inactive
COc1ccc2c(c1OC)C(=O)N(c1cccc(C)c1)C2	SENP7 inh 59, SENP6 inh 71 | SENP8 conf 65 | SENP6 conf 64 | SENP7 confirm 90 | Casp3 select 84 | SENP luc ctr 70
Cc1ccc2c(c1)C(=O)C(=O)N2Cc1ccc(F)cc1	none
N/C(=N\OC(=O)c1ccc2c(c1)OCO2)c1cccc(Br)c1	SENP8 block-2 96, SENP7 inh 98, SENP6 inh 95 | SENP8 conf 97 | SENP6 conf 98 | SENP7 confirm 102 | Casp3 select 97 | SENP luc ctr 51
O=C(O/N=C1/CCSc2ccccc21)c1ccc(F)cc1	SENP7 inh 87 | SENP8 conf 73 | SENP6 conf 92 | SENP7 confirm 89 | Casp3 select 79 | SENP luc ctr inactive
Cc1ccc(CN2CCN(Cc3cnn(-c4ccc(Cl)cc4)c3)CC2CCO)o1 (stereo unspecified)	none
CCc1nn(CCCC(=O)NC2CCCCC2C)c(=O)c2cc3occc3n12 (stereo unspecified)	none (no result: Apaf-1 inh, SENP8 block-2, SENP7 inh, SENP6 inh)
